According to ChEMBL document CHEMBL1641514, “Drug metabolism-based design, synthesis, and bioactivities of 1-(2,6-dimethylphenoxy)-2-(3,4-dimethoxyphenylethylamino)propane hydrochloride (DDPH) analogs as α₁-adrenoceptors antagonists” (Bioorg Med Chem, 2011):

Assays:
[1] = molecular target: T1, Adrenergic receptor alpha-1 (Rattus norvegicus, UniProt P15823+P23944+P43140); test: Antagonist activity at alpha1 adrenergic receptor in Sprague-Dawley rat anococcygeus smooth muscle assessed as inhibition of phenylepinephrine-induced muscle contraction treated 20 mins before phenylepinephrine challenge; format: functional
T1 sequence (P15823 whole entry): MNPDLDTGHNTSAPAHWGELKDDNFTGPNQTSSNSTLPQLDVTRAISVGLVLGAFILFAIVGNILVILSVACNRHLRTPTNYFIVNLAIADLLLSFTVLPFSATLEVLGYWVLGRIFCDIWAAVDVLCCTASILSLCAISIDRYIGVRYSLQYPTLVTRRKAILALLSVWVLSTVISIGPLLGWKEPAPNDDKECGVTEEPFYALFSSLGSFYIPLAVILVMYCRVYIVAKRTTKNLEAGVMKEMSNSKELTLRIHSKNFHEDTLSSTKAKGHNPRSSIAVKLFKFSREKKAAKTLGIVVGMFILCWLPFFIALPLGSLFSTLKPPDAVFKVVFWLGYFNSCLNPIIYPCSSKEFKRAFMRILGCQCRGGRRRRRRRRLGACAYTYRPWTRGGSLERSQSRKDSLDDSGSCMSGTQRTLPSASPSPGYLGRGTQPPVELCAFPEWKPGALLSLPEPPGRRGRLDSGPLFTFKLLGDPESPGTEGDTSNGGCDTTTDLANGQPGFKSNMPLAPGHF
T1 sequence (P23944 whole entry): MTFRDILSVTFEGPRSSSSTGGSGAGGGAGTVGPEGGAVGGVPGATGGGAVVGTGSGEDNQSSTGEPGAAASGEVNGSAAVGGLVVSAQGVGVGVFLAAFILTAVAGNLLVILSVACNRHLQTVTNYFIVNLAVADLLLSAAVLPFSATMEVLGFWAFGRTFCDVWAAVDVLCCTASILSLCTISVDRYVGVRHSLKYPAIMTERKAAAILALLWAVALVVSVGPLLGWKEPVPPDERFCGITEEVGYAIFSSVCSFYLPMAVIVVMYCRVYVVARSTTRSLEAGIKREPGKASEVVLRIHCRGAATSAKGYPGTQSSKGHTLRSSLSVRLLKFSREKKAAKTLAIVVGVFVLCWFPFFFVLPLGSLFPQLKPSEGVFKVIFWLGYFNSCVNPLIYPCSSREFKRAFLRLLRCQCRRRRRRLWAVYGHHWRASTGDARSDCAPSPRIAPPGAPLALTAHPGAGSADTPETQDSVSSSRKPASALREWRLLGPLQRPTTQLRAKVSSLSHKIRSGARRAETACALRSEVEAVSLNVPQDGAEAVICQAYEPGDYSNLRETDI
T1 sequence (P43140 whole entry): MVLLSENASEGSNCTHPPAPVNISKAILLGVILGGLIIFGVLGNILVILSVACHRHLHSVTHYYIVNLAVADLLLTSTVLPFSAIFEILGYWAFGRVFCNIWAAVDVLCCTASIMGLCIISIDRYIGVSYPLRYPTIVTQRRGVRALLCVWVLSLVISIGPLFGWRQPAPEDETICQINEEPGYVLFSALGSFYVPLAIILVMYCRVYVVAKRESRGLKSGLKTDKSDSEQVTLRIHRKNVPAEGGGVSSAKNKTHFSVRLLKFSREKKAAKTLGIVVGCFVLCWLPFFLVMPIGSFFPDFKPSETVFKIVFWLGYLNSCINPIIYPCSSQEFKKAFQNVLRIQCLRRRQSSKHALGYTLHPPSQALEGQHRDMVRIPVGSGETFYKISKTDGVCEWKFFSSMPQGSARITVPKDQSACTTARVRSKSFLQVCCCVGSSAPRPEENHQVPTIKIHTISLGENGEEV
Procedure, shortened: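 Male Sprague–Dawley rats (300–350 g) killed by cervical dislocation. Anococcygeus muscle mounted in a 20 mL bath of Krebs solution (pH 7.4), 37 °C, gassed with 5% CO₂/95% O₂. Resting tension 1.0 g. Equilibrated 1 h with Krebs renewal every 20 min. Cocaine, hydrocortisone and propranolol then added. pA₂ read out.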

[2] = system: Rattus norvegicus; test: Antihypertensive activity in Sprague-Dawley rat assessed as change in mean arterial pressure at 5 mg/kg, iv
[3] = system: Rattus norvegicus; test: Antihypertensive activity in Sprague-Dawley rat assessed as time duration of hypotensive response at 5 mg/kg, iv
[4] = system: Rattus norvegicus; test: Antihypertensive activity in Sprague-Dawley rat assessed as change in diastolic arterial pressure at 5 mg/kg, iv
[5] = system: Rattus norvegicus; test: Antihypertensive activity in Sprague-Dawley rat assessed as change in heart rate at 5 mg/kg, iv
[6] = system: Rattus norvegicus; test: Antihypertensive activity in Sprague-Dawley rat assessed as change in systolic arterial pressure at 5 mg/kg, iv

Question: Which pA2 [1] does the source give for `COc1ccc(CCNC(C)COc2c(C)cc(C#N)cc2C)cc1O.Cl` (configuration not stated) here?
Answer: 5.61

Question: What about the Activity [2] of the same molecule?
Answer: -11%

Question: What about the Time [3] of the same molecule?
Answer: 4 min

Question: And the Activity [4]?
Answer: -14.2%

Question: And the Activity [5]?
Answer: -6.4%

Question: What about the Activity [6] of the same molecule?
Answer: -8.2%

Question: For `COc1cc(CCNC(C)COc2c(C)cc(Cl)cc2C)ccc1O.Cl` (configuration not stated), which pA2 [1] is on record?
Answer: 8.6

Question: What about the Activity [2] of the same molecule?
Answer: -20.2%

Question: And the Time [3]?
Answer: 61 min

Question: What about the Activity [4] of the same molecule?
Answer: -25.1%

Question: What about the Activity [5] of the same molecule?
Answer: -6.6%

Question: What about the Activity [6] of the same molecule?
Answer: -12.1%

Question: How did the pA2 [1] turn out when `COc1ccc(CCNC(C)COc2c(C)cc(Cl)cc2C)cc1OC.Cl` (configuration not stated) was run?
Answer: 8.18

Question: And the Activity [2]?
Answer: -15.9%

Question: And the Time [3]?
Answer: 34 min

Question: What about the Activity [4] of the same molecule?
Answer: -18.5%

Question: What about the Activity [5] of the same molecule?
Answer: -8.78%

Question: What about the Activity [6] of the same molecule?
Answer: -13.3%

Question: What does the source list for `COc1ccc(CCNC(C)COc2c(C)cc(Br)cc2C)cc1OC.Cl` (configuration not stated)?
Answer: pA2 [1]: 6.93; Activity [2]: -8.5%; Time [3]: 12 min; Activity [4]: -7.8%; Activity [5]: -8.3%; Activity [6]: -9.2%

Question: `COc1cc(CCNC(C)COc2c(C)cc(Br)cc2C)ccc1O.Cl` (configuration not stated) was tested. Which pA2 [1] did it give?
Answer: 9.94

Question: And the Activity [2]?
Answer: -15.5%

Question: What about the Time [3] of the same molecule?
Answer: 23 min

Question: And the Activity [4]?
Answer: -19.1%

Question: What about the Activity [5] of the same molecule?
Answer: -1.7%

Question: What about the Activity [6] of the same molecule?
Answer: -7.6%

Question: What does the source list for `COc1ccc(CCNC(C)COc2c(C)cc(Br)cc2C)cc1O.Cl` (configuration not stated)?
Answer: pA2 [1]: 7.02; Activity [2]: -7.5%; Time [3]: 4 min; Activity [4]: -12.8%; Activity [5]: -2.3%; Activity [6]: -3.5%

Question: Which pA2 [1] does the source give for `COc1ccc(CCNC(C)COc2c(C)ccc(C)c2C)cc1OC.Cl` (configuration not stated) here?
Answer: 7.71

Question: What about the Activity [2] of the same molecule?
Answer: -27.1%

Question: And the Time [3]?
Answer: 57 min

Question: And the Activity [4]?
Answer: -34.2%

Question: And the Activity [5]?
Answer: -16.6%

Question: And the Activity [6]?
Answer: -17.4%

Question: How did the pA2 [1] turn out when `COc1cc(CCNC(C)COc2c(C)ccc(C)c2C)ccc1O.Cl` (configuration not stated) was run?
Answer: 8.02

Question: And the Activity [2]?
Answer: -14.6%

Question: And the Time [3]?
Answer: 80 min

Question: And the Activity [4]?
Answer: -20.5%

Question: And the Activity [5]?
Answer: -0.96%

Question: What about the Activity [6] of the same molecule?
Answer: -7.9%

Question: What does the source list for `COc1cc(CCNC(C)COc2c(C)cc(C)cc2C)ccc1O.Cl` (configuration not stated)?
Answer: pA2 [1]: 8.86; Activity [2]: -45.92%; Time [3]: 205 min; Activity [4]: -48.99%; Activity [5]: -23.52%; Activity [6]: -36.45%

Question: Which pA2 [1] does the source give for `COc1ccc(CCNC(C)COc2c(C)cc(C)cc2C)cc1OC.Cl` (configuration not stated) here?
Answer: 7.25

Question: And the Activity [2]?
Answer: -27.86%

Question: What about the Time [3] of the same molecule?
Answer: 33 min

Question: What about the Activity [4] of the same molecule?
Answer: -28.23%

Question: What about the Activity [5] of the same molecule?
Answer: -16.3%

Question: And the Activity [6]?
Answer: -19.03%

Question: What does the source list for `COc1cc(CCNC(C)COc2c(C)cc(C#N)cc2C)ccc1O.Cl` (configuration not stated)?
Answer: pA2 [1]: 6.65; Activity [2]: -24.9%; Time [3]: 6 min; Activity [4]: -29.61%; Activity [5]: -2.33%; Activity [6]: -17.3%

Question: Which results are given for `COc1ccc(CCNC(C)COc2c(C)cccc2C)cc1OC.Cl` (configuration not stated)?
Answer: pA2 [1]: 8.07; Activity [2]: -30.4%; Time [3]: 120 min; Activity [4]: -26%; Activity [5]: -16.04%; Activity [6]: -19.79%
